# Legend:
# ACHN = test: Growth inhibition of human ACHN cells after 48 hrs by sulforhodamine B assay; type: functional
# Procedure, shortened: (§1)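 Dose–response in each cell line over at least five concentrations at 10-fold dilutions, with 48 h continuous exposure and sulforhodamine B read-out.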
# NCI-H460 = test: Growth inhibition of human NCI-H460 cells after 48 hrs by sulforhodamine B assay; type: functional; conditions: NCI-H460, 48 h
# Procedure, shortened: (§2)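 Panel of 60 human cancer cell lines; for each compound, dose–response curves per cell line measured at a minimum of five concentrations at 10-fold dilutions. Cells exposed continuously to drug for 48 h, and growth was read out by sulforhodamine B staining.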
# MCF7 = test: Growth inhibition of human MCF7 cells after 48 hrs by sulforhodamine B assay; type: functional; conditions: MCF7, 48 h; procedure, shortened: as §2
# BT-549 = test: Growth inhibition of human BT549 cells after 48 hrs by sulforhodamine B assay; type: functional; conditions: BT-549, 48 h; procedure, shortened: as §1
# T47D = test: Growth inhibition of human T47D cells after 48 hrs by sulforhodamine B assay; type: functional; procedure, shortened: as §2
# COLO 205 = test: Growth inhibition of human COLO205 cells after 48 hrs by sulforhodamine B assay; type: functional; conditions: COLO 205, 48 h; procedure, shortened: as §1
# MDA-MB-435 = test: Growth inhibition of human MDA-MB-435 cells after 48 hrs by sulforhodamine B assay; type: functional; conditions: MDA-MB-435, 48 h; procedure, shortened: as §2
# SW-620 = test: Growth inhibition of human SW620 cells after 48 hrs by sulforhodamine B assay; type: functional; conditions: SW-620, 48 h; procedure, shortened: as §2
# TK-10 = test: Growth inhibition of human TK10 cells after 48 hrs by sulforhodamine B assay; type: functional; conditions: TK-10, 48 h; procedure, shortened: as §2
# SNB-19 = test: Growth inhibition of human SNB19 cells after 48 hrs by sulforhodamine B assay; type: functional; conditions: SNB-19, 48 h; procedure, shortened: as §2
# OVCAR-3 = test: Growth inhibition of human OVCAR-3 cells after 48 hrs by sulforhodamine B assay; type: functional; conditions: OVCAR-3, 48 h; procedure, shortened: as §2
# A549 = test: Growth inhibition of human A549 cells after 48 hrs by sulforhodamine B assay; type: functional; conditions: A549, 48 h; procedure, shortened: as §1
# MDA-MB-231 = test: Growth inhibition of human MDA-MB-231 cells after 48 hrs by sulforhodamine B assay; type: functional; conditions: MDA-MB-231, 48 h; procedure, shortened: as §2
# UO-31 = test: Growth inhibition of human UO31 cells after 48 hrs by sulforhodamine B assay; type: functional; conditions: UO-31, 48 h; procedure, shortened: as §2
# CCRF-CEM = test: Growth inhibition of human CCRF-CEM cells after 48 hrs by sulforhodamine B assay; type: functional; procedure, shortened: as §1
# HT-29 = test: Growth inhibition of human HT-29 cells after 48 hrs by sulforhodamine B assay; type: functional; conditions: HT-29, 48 h; procedure, shortened: as §2
# SK-MEL-2 = test: Growth inhibition of human SK-MEL-2 cells after 48 hrs by sulforhodamine B assay; type: functional; conditions: SK-MEL-2, 48 h; procedure, shortened: as §2
# K562 = test: Growth inhibition of human K562 cells after 48 hrs by sulforhodamine B assay; type: functional; conditions: K562, 48 h; procedure, shortened: as §2
# [1] = Growth inhibition of human […] cells after 48 hrs by sulforhodamine B assay; type: functional; procedure, shortened: as §2
# HOP-62 = test: Growth inhibition of human HOP62 cells after 48 hrs by sulforhodamine B assay; type: functional; conditions: HOP-62, 48 h; procedure, shortened: as §2
# RXF 393 = test: Growth inhibition of human RXF393 cells after 48 hrs by sulforhodamine B assay; type: functional; conditions: RXF 393, 48 h; procedure, shortened: as §2
# HL-60 = test: Growth inhibition of human HL-60(TB) cells after 48 hrs by sulforhodamine B assay; type: functional; conditions: HL-60, 48 h; procedure, shortened: as §2
# SK-MEL-5 = test: Growth inhibition of human SK-MEL-5 cells after 48 hrs by sulforhodamine B assay; type: functional; conditions: SK-MEL-5, 48 h; procedure, shortened: as §2
# SR = test: Growth inhibition of human SR cells after 48 hrs by sulforhodamine B assay; type: functional; procedure, shortened: as §2
# NCI-H23 = test: Growth inhibition of human NCI-H23 cells after 48 hrs by sulforhodamine B assay; type: functional; conditions: NCI-H23, 48 h; procedure, shortened: as §2
# OVCAR-5 = test: Growth inhibition of human OVCAR5 cells after 48 hrs by sulforhodamine B assay; type: functional; conditions: OVCAR-5, 48 h; procedure, shortened: as §2
# Hs-578T = test: Growth inhibition of human Hs 578T cells after 48 hrs by sulforhodamine B assay; type: functional; procedure, shortened: as §2
# SF-295 = test: Growth inhibition of human SF295 cells after 48 hrs by sulforhodamine B assay; type: functional; conditions: SF-295, 48 h; procedure, shortened: as §2
# KM12 = test: Growth inhibition of human KM12 cells after 48 hrs by sulforhodamine B assay; type: functional; conditions: KM12, 48 h; procedure, shortened: as §2
# DU-145 = test: Growth inhibition of human DU145 cells after 48 hrs by sulforhodamine B assay; type: functional; conditions: DU-145, 48 h; procedure, shortened: as §1
# CAKI-1 = test: Growth inhibition of human Caki1 cells after 48 hrs by sulforhodamine B assay; type: functional; conditions: CAKI-1, 48 h; procedure, shortened: as §1
# Malme-3M = test: Growth inhibition of human MALME-3M cells after 48 hrs by sulforhodamine B assay; type: functional; procedure, shortened: as §2
# MOLT-4 = test: Growth inhibition of human MOLT4 cells after 48 hrs by sulforhodamine B assay; type: functional; conditions: MOLT-4, 48 h; procedure, shortened: as §2
# SF-539 = test: Growth inhibition of human SF539 cells after 48 hrs by sulforhodamine B assay; type: functional; conditions: SF-539, 48 h; procedure, shortened: as §2
# M14 = test: Growth inhibition of human M14 cells after 48 hrs by sulforhodamine B assay; type: functional; conditions: M14, 48 h; procedure, shortened: as §2
# HCT-15 = test: Growth inhibition of human HCT15 cells after 48 hrs by sulforhodamine B assay; type: functional; conditions: HCT-15, 48 h; procedure, shortened: as §2
# NCI-H226 = test: Growth inhibition of human NCI-H226 cells after 48 hrs by sulforhodamine B assay; type: functional; conditions: NCI-H226, 48 h; procedure, shortened: as §2
# LOX IMVI = test: Growth inhibition of human LOXIMVI cells after 48 hrs by sulforhodamine B assay; type: functional; procedure, shortened: as §2
# NCI-H522 = test: Growth inhibition of human NCI-H522 cells after 48 hrs by sulforhodamine B assay; type: functional; conditions: NCI-H522, 48 h; procedure, shortened: as §2
# PC-3 = test: Growth inhibition of human PC3 cells after 48 hrs by sulforhodamine B assay; type: functional; conditions: PC-3, 48 h; procedure, shortened: as §2
# OVCAR-4 = test: Growth inhibition of human OVCAR4 cells after 48 hrs by sulforhodamine B assay; type: functional; conditions: OVCAR-4, 48 h; procedure, shortened: as §2
# HCC 2998 = test: Growth inhibition of human HCC2998 cells after 48 hrs by sulforhodamine B assay; type: functional; conditions: HCC 2998, 48 h; procedure, shortened: as §2
# HCT-116 = test: Growth inhibition of human HCT116 cells after 48 hrs by sulforhodamine B assay; type: functional; conditions: HCT-116, 48 h; procedure, shortened: as §2
# Calf thymus DNA = test: Binding affinity to calf thymus duplex-form DNA assessed as melting temperature at 1:5 compound/DNA ratio after 18 hrs; type: nucleic-acid assay; conditions: Bos taurus
# SK-OV-3 = test: Growth inhibition of human SKOV3 cells after 48 hrs by sulforhodamine B assay; type: functional; conditions: SK-OV-3, 48 h; procedure, shortened: as §2
# NCI-H322M = test: Growth inhibition of human NCI-H322M cells after 48 hrs by sulforhodamine B assay; type: functional; procedure, shortened: as §2
# SN12C = test: Growth inhibition of human SN12C cells after 48 hrs by sulforhodamine B assay; type: functional; procedure, shortened: as §2
# OVCAR-8 = test: Growth inhibition of human OVCAR8 cells after 48 hrs by sulforhodamine B assay; type: functional; conditions: OVCAR-8, 48 h; procedure, shortened: as §2
# HOP-92 = test: Growth inhibition of human HOP92 cells after 48 hrs by sulforhodamine B assay; type: functional; conditions: HOP-92, 48 h; procedure, shortened: as §2
# NCI/ADR-RES = test: Growth inhibition of human NCI/ADR-RES cells after 48 hrs by sulforhodamine B assay; type: functional; procedure, shortened: as §2
# IGROV-1 = test: Growth inhibition of human IGROV1 cells after 48 hrs by sulforhodamine B assay; type: functional; conditions: IGROV-1, 48 h; procedure, shortened: as §2
# UACC-62 = test: Growth inhibition of human UACC62 cells after 48 hrs by sulforhodamine B assay; type: functional; conditions: UACC-62, 48 h; procedure, shortened: as §2
# EKVX = test: Growth inhibition of human EKVX cells after 48 hrs by sulforhodamine B assay; type: functional; procedure, shortened: as §1
# SNB-75 = test: Growth inhibition of human SNB75 cells after 48 hrs by sulforhodamine B assay; type: functional; conditions: SNB-75, 48 h; procedure, shortened: as §2
# U-251 = test: Growth inhibition of human U251 cells after 48 hrs by sulforhodamine B assay; type: functional; conditions: U-251, 48 h; procedure, shortened: as §2
# SK-MEL-28 = test: Growth inhibition of human SK-MEL-28 cells after 48 hrs by sulforhodamine B assay; type: functional; conditions: SK-MEL-28, 48 h; procedure, shortened: as §2
# 786-0 = test: Growth inhibition of human 786-0 cells after 48 hrs by sulforhodamine B assay; type: functional; conditions: 786-0, 48 h; procedure, shortened: as §1
# A498 = test: Growth inhibition of human A498 cells after 48 hrs by sulforhodamine B assay; type: functional; conditions: A498, 48 h; procedure, shortened: as §1
# SF-268 = test: Growth inhibition of human SF268 cells after 48 hrs by sulforhodamine B assay; type: functional; conditions: SF-268, 48 h; procedure, shortened: as §2
# UACC-257 = test: Growth inhibition of human UACC257 cells after 48 hrs by sulforhodamine B assay; type: functional; conditions: UACC-257, 48 h; procedure, shortened: as §2
smiles,measurement,setting,value
COc1cc2c(cc1OCCCCCOc1ccc(-c3nc4ccccc4s3)cc1)N=C[C@@H]1CCCN1C2=O,GI50,ACHN,1100 nM
same,GI50,NCI-H460,347 nM
same,GI50,MCF7,331 nM
same,GI50,BT-549,229 nM
same,GI50,T47D,234 nM
same,GI50,COLO 205,389 nM
same,GI50,MDA-MB-435,1380 nM
same,GI50,SW-620,1020 nM
same,GI50,TK-10,3470 nM
same,GI50,SNB-19,2950 nM
same,GI50,OVCAR-3,741 nM
same,GI50,A549,2570 nM
same,GI50,MDA-MB-231,263 nM
same,GI50,UO-31,724 nM
same,GI50,CCRF-CEM,269 nM
same,GI50,HT-29,457 nM
same,GI50,SK-MEL-2,1550 nM
same,GI50,K562,363 nM
same,GI50,[1],398 nM
same,GI50,HOP-62,407 nM
same,GI50,RXF 393,200 nM
same,GI50,HL-60,562 nM
same,GI50,SK-MEL-5,339 nM
same,GI50,SR,19.1 nM
same,GI50,NCI-H23,891 nM
same,GI50,OVCAR-5,661 nM
same,GI50,Hs-578T,1320 nM
same,GI50,SF-295,776 nM
same,GI50,KM12,1550 nM
same,GI50,DU-145,355 nM
same,GI50,CAKI-1,513 nM
same,GI50,Malme-3M,1230 nM
same,GI50,MOLT-4,282 nM
same,GI50,SF-539,479 nM
same,GI50,M14,324 nM
same,GI50,HCT-15,933 nM
same,GI50,NCI-H226,1510 nM
same,GI50,LOX IMVI,240 nM
same,GI50,NCI-H522,550 nM
same,GI50,PC-3,234 nM
same,GI50,OVCAR-4,2140 nM
same,GI50,HCC 2998,631 nM
same,GI50,HCT-116,347 nM
same,ΔTm,Calf thymus DNA,4.3 °C
same,GI50,SK-OV-3,2570 nM
same,GI50,NCI-H322M,1950 nM
same,GI50,SN12C,813 nM
same,GI50,OVCAR-8,813 nM
same,GI50,HOP-92,269 nM
same,GI50,NCI/ADR-RES,1120 nM
same,GI50,IGROV-1,2690 nM
same,GI50,UACC-62,1170 nM
same,GI50,EKVX,1550 nM
same,GI50,SNB-75,1200 nM
same,GI50,U-251,457 nM
same,GI50,SK-MEL-28,3890 nM
same,GI50,786-0,263 nM
same,GI50,A498,2240 nM
same,GI50,SF-268,3240 nM
same,GI50,UACC-257,2240 nM
COc1cc2c(cc1OCCCCC(=O)Nc1ccc(-c3nc4ccc(F)cc4s3)cc1)N=C[C@@H]1CCCN1C2=O,ΔTm,Calf thymus DNA,2.3 °C

# — ChEMBL document CHEMBL1177643, “Synthesis, DNA-binding ability and anticancer activity of benzothiazole/benzoxazole-pyrrolo[2,1-c][1,4]benzodiazepine conjugates” (Bioorg Med Chem, 2010)
